Source: PubChem
Only some compounds are listed: those with a hit (about 4.7% of all), similar ones and a draw of the others.
aSyn 5UTR inh = MLPCN primary screen, SNCA 5' untranslated region; alpha-synuclein 5'UTR reporter, inhibitor activity; inhibition, % (tested at 7.5 µM); actives 0.82% (n = 300,000); in the data active = inhibition above about 60%;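 note: H4 neuroglioblastoma cells stably carrying SNCA 5'UTR luciferase fusion; 0% = DMSO wells and 100% = positive control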
697 NFkB inh = inhibitors of PMA/ionomycin-induced NF-kB reporter, 697 cells, primary screen, B-cell NF-kB inhibitor project, cell-based, luminescence, uHTS; 697 B-cell NF-kB luciferase reporter, 16 h; AID 435022, 2010; inhibition, % at 4 µM; actives 0.33% (n = 330,000); in the data active = inhibition above about 35%
Mdm2 MdmX PPI = inhibitors of human Mdm2-MdmX association, primary screen, cell-based, luminescence, split luciferase, SaOS-2, uHTS; Protein Mdm4 (Homo sapiens) + E3 ubiquitin-protein ligase Mdm2 (Homo sapiens), …; SaOS-2 split-luciferase Mdm2/MdmX complementation; inhibition, % at 8 µM; actives 3% (n = 330,000);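 active = inhibition of at least 50% at 8 µM in the primary screen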
IMP-1 inhibitor = IMP-1 metallo-beta-lactamase inhibitors, primary screen, biochemical, epi-absorbance readout, Pseudomonas aeruginosa enzyme | purified IMP-1, nitrocefin hydrolysis, epi-absorbance fluorescence | metallo-beta-lactamase IMP-1 (Pseudomonas aeruginosa) | actives 0.45% (n = 290,000) | inhibition, % at 5.6 µM;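 active = inhibition above the mean plus 3 SD of all compounds in the same screening run, cut at about 4.5% in these data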;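 note: 0% = IMP-1 with DMSO and 100% = DMSO wells lacking enzyme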
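Assay system: purified recombinant IMP-1 beta-lactamase. Input: IMP-1 0.2 nM before substrate addition. Buffer or medium: Zinc- and detergent-supplemented HEPES buffer, pH 7.1. Schedule: 25 °C, 15 min preincubation, 25 min reaction. Signal: Epi-absorbance fluorescence, 480 nm excitation, 530 nm emission. Evaluation: percent inhibition from optical density relative to buffer-blank wells.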
Jurkat NFkB inh = inhibitors of induced NF-kB luciferase reporter, primary screen, TCR NF-kB activation inhibitor project, cell-based, luminescence, uHTS | Jurkat, PMA/ionomycin-induced NF-kB luciferase reporter | inhibition, % at 4 µM | actives 0.53% (n = 330,000) | AID 435003, 2010; in the data active = inhibition above about 50%
VIM-2 inh = VIM-2 metallo-beta-lactamase inhibitors, primary screen, biochemical, epi-absorbance readout, Pseudomonas aeruginosa enzyme | purified VIM-2, nitrocefin hydrolysis, epi-absorbance fluorescence | inhibition, % at 5.6 µM | actives 0.89% (n = 290,000) | AID 1527, 2009;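 active = inhibition above the mean of all tested compounds plus 3 SD, cutoff set per screening run, cut at about 7.5% in these data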;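 note: red hydrolysis product quenches plate fluorescence so inhibitors raise well fluorescence; 0% = enzyme with DMSO and 100% = DMSO without enzyme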
Jurkat NFkB conf = PMA/ionomycin-induced NF-kB reporter inhibitors, Jurkat retest, confirmation, T-cell NF-kB inhibitor project, cell-based, luminescence, single concentration; Jurkat NF-kB luciferase, 16 h; actives 27% (n = 2,700); shares compounds with Jurkat NFkB inh; AID 435020, 2010; inhibition, % at 4 µM;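 active = inhibition reaching about 45% at 4 µM in either replicate, limit read from the data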;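 note: plate controls were PMA/ionomycin stimulated DMSO wells for no effect and unstimulated DMSO wells for full effect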
Active calls of the source: *; . = not tested or not shown.

SMILES	aSyn 5UTR inh	697 NFkB inh	Mdm2 MdmX PPI	IMP-1 inhibitor	Jurkat NFkB inh	VIM-2 inh	Jurkat NFkB conf
COc1ccc(NC(=O)c2ccc(OC)c(S(=O)(=O)N3CCCCC3C)c2)cn1 (stereo unspecified)	.	-17.0	-9.1	.	-2.8	.	.
CNc1ccccc1C(C)(C)c1cc(-c2cccc(OC)c2)no1	15.6	-26.6	13.2	-4.9	50.8*	-3.0	27.1
Cn1c(=O)cc(SCC(=O)N2CCN(c3ccccc3)CC2)c2ccccc21	-21.3	2.3	28.5	-2.5	-9.8	-0.7	.
c1ccc(CSC2=NNC(c3ccccn3)S2)cc1 (stereo unspecified)	-3.1	-18.6	40.8	-3.5	71.0*	-3.0	0.6
CC(=O)c1cccc(NC(=O)Cc2coc3cc4c(cc23)CCC4)c1	-23.1	1.8	-6.6	-0.8	-8.7	-2.5	.
C[C@@H](C(=O)NCCc1ccccc1)N1C(=O)N2CCc3c([nH]c4ccccc34)[C@@]2(C)C1=O	-17.3	6.1	-13.1	-1.7	-11.4	-2.1	.
COc1nnc(-c2ccc(C)c(S(=O)(=O)NCCO)c2)c2ccccc12	15.9	12.9	22.1	-1.2	18.2	-0.7	.
COc1ccc(NC(=O)C(=O)NCC2CCCN2S(=O)(=O)c2cccs2)cc1 (stereo unspecified)	38.1	-4.1	44.0	.	64.9*	.	53.9*
COc1ccc(C(=O)N2CCN(c3ccc(F)cc3)CC2)cc1S(=O)(=O)NC1CC1	.	-15.0	-40.1	.	-3.6	.	.
CC(=O)Nc1ccc(NS(=O)(=O)c2ccc(CN3C(=O)c4cccnc4C3=O)cc2)cc1	-24.3	-0.5	20.6	-0.2	3.4	0.1	.
COc1ccccc1CNc1ncnc2c1cnn2-c1ccccc1	-58.1	-19.1	-0.1	.	-6.9	.	.
CCC(=O)N1c2ccc(S(=O)(=O)N3CCN(c4ccc([N+](=O)[O-])cc4)CC3)cc2CC1C (stereo unspecified)	20.8	31.6	18.0	-4.7	51.7*	-1.2	64.8*
O=C(Nc1ccc(Cl)cn1)c1cc2ccccc2o1	-14.0	-232.2	-212.0	-5.9	-151.6	1.4	-102.2
C=CCNc1nc(-c2ccc(Cl)cc2)cs1	-238.3	-150.8	-132.9	-4.4	-156.6	-1.9	-27.2
O=C(NCCN1CCN(c2ccccc2F)CC1)c1cccn2c(=O)c3ccccc3nc12	-3.2	-32.6	40.1	-1.1	2.2	-0.2	.
COc1ccc(/C=C(\NC(=O)c2ccc(C)cc2)C(=O)NCC2CCCO2)cc1 (stereo unspecified)	-2.3	-1.1	19.9	-2.4	-0.6	-1.3	.
CC(C)c1ccc(C(=O)N(c2ccccn2)C(C)c2ccco2)cc1 (stereo unspecified)	-160.7	-46.1	-18.5	-0.8	-165.5	-1.3	-77.7
Cc1ccc(OCC(=O)NCCNC(=O)c2ccncc2)cc1	-2.5	14.7	-4.5	-1.8	4.1	-2.0	.
COc1cc2c(-c3ccccc3)c(C)oc2cc1/C=N/NC(N)=S	38.1	-114.9	45.7	.	4.1	.	.
CCOC(=O)c1[nH]c(C)c(C(=O)Nc2cc(OC)ccc2OC)c1C	35.8	7.5	49.2	-1.7	69.6*	-2.6	46.5
CCOC(=O)c1cc(CC)sc1NC(=O)c1cccc(N2C(=O)CCC2=O)c1	17.2	-67.8	-5.2	-3.6	56.9*	0.9	8.3
Cc1cc(Cl)ccc1OCC(=O)NNC(=O)C1CCCO1 (stereo unspecified)	-3.9	-3.0	5.1	-3.7	4.9	-3.4	.
N#CN=C1CCCCCN1CC(N)=O	29.1	-4.8	-2.8	-3.4	2.0	-3.4	.
O=C(CN1C(=O)NC2(CCCCCC2)C1=O)N1CCN(S(=O)(=O)c2ccccc2)CC1	-6.2	1.9	-4.9	-2.9	-5.3	-3.0	.
O=c1cc(-c2ccccc2)[nH]c2cc(Cl)ccc12	104.3*	-39.3	40.8	-3.2	65.2*	-3.5	60.8*
O=C(N=Nc1c(O)[nH]c2ccc(Br)cc12)c1ccccc1-n1cccc1	.	13.4	44.2	-4.1	71.5*	-2.3	38.7
COc1ccc(C(=O)Nc2ccc(N3CCN(C(=O)C(C)C)CC3)cc2)cc1[N+](=O)[O-]	32.9	14.0	-27.8	-3.2	18.5	-3.5	.
